In data set [1] the target is T1, Renin (Macaca fascicularis, UniProt Q6DLS0).
T1 sequence (Q6DLS0 whole entry): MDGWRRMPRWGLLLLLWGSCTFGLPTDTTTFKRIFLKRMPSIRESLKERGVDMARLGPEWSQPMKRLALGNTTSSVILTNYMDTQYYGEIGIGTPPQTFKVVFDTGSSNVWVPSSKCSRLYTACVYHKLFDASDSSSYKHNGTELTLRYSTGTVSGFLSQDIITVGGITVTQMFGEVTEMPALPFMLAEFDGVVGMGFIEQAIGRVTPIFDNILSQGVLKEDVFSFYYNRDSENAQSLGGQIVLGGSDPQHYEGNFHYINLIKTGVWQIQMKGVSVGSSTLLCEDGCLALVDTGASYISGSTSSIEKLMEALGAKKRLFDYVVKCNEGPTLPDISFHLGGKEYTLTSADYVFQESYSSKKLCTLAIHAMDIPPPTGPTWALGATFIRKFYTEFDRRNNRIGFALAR
The data set is described as follows: Inhibition of renin in cynomolgus monkey plasma.

Data set [2] addresses T2, Renin (Homo sapiens, UniProt P00797).
T2 sequence (P00797 whole entry): T1 sequence (Q6DLS0 whole entry) with A68T, L214I, A235S
Briefly: Inhibition of human purified renin.

Data set [3] can be described thus: Metabolic stability in cynomolgus monkey liver microsomes assessed as compound remaining at 1 uM incubated with NADPH generating system measured after 30 mins. The data set is classed as ADME, Macaca fascicularis, Microsome. As to conditions: read-out: Stability. The method, boiled down: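 Monkey liver microsome stability, high-throughput in-house format: compound incubated at […] with an NADPH-generating system and 0.5 mg/mL microsomal protein at 37 °C.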
On the technique in general: Liver microsomes are a subcellular fraction often used to study metabolism.

Data set [4] can be described thus: Oral bioavailability in cynomolgus monkey at 10 mg/kg. As to conditions: in vivo. It counts as ADME, organism-based, Macaca fascicularis.
A short description of data set [5]: Clearance in cynomolgus monkey at 1 mg/kg, iv. The data set is classed as ADME, organism-based, Macaca fascicularis. Set-up: dose 1 mg/kg, route intravenous. As to conditions: in vivo.
A short description of data set [6]: Half life in cynomolgus monkey at 1 mg/kg, iv. It counts as ADME, organism-based, Macaca fascicularis. Set-up: dose 1 mg/kg, route intravenous. The following applies: in vivo.
Data set [7] in a line: Volume of distribution at steady state in cynomolgus monkey at 1 mg/kg, iv. It counts as ADME, organism-based, Macaca fascicularis. Also on record: dose 1 mg/kg, route intravenous. As to conditions: in vivo, read-out: Vdss.
Data set [8] is described as follows: AUC (0 to 24 hrs) in cynomolgus monkey at 10 mg/kg, po. As to conditions: plasma.
Data set [9] is described as follows: Cmax in cynomolgus monkey at 10 mg/kg, po. As to conditions: in vivo. Set-up: dose 10 mg/kg, route oral. The data set is classed as ADME, organism-based, Macaca fascicularis.

Each structure is given as a SMILES string. Where a chain is given by its changes, count along the chain named.

A word on the IC50: it is the concentration that inhibits the measured activity by half. What is called bioavailability is the share of a dose that reaches the circulation, judged against a reference dose that is usually intravenous. For orientation: clearance means the rate of elimination divided by the concentration. For orientation: half-life means the time in which the quantity being followed falls by half. In general, AUC(0-t) refers to the area under the concentration-time curve up to a stated or last time point. The term Cmax denotes the highest concentration seen after dosing.

Turning to `COCOc1ccccc1N1CC(C)(C)N(C[C@H](N)[C@@H](O)C[C@H](C(=O)NCC(C)(C)C(N)=O)C(C)C)CC1=O`, the IC50 on Renin [1] was 6.4 nM; at Renin [2], 1.4 nM.
For `COCCCOc1ccccc1N1CC(C)(C)N(C[C@H](N)[C@@H](O)C[C@H](C(=O)NCC(C)(C)C(N)=O)C(C)C)CC1=O`, in that order: 5.3 nM and 1.2 nM.
For `COCCOc1ccccc1N1CC(C)(C)N(C[C@H](N)[C@@H](O)C[C@H](C(=O)NCC(C)(C)C(N)=O)C(C)C)CC1=O`, in that order: 9.8 nM and 1.7 nM.
The matching figures for `COc1ccccc1N1CC(C)(C)N(C[C@H](N)[C@@H](O)C[C@H](C(=O)NCC(C)(C)C(N)=O)C(C)C)CC1=O`: 19 nM and 1.9 nM.
For `CC(C)[C@H](C[C@H](O)[C@@H](N)CN1CC(=O)N(c2ccccc2)CC1(C)C)C(=O)NCC(C)(C)C(N)=O`, the IC50 against Renin [1] was determined as 49 nM; against Renin [2] it was 3.1 nM.
On to `CC(C)[C@H](C[C@H](O)[C@@H](N)CN1CC(=O)N(c2ccccc2F)CC1(C)C)C(=O)NCC(C)(C)C(N)=O`, for which the values for the IC50 on Renin [1] and on Renin [2] were 30 nM and 2.2 nM, respectively.
Consider `Cc1ccccc1N1CC(C)(C)N(C[C@H](N)[C@@H](O)C[C@H](C(=O)NCC(C)(C)C(N)=O)C(C)C)CC1=O`, for which the IC50 worked out at 24 nM on Renin [1] and 1.7 nM against Renin [2].
`CC(C)[C@H](C[C@H](O)[C@@H](N)CN1CC(=O)N(c2ccccc2Cl)CC1(C)C)C(=O)NCC(C)(C)C(N)=O`: the IC50 against Renin [1] was 7 nM.
On to `COc1cccc(N2CC(C)(C)N(C[C@H](N)[C@@H](O)C[C@H](C(=O)NCC(C)(C)C(N)=O)C(C)C)CC2=O)c1`, for which the results for the IC50 against Renin [1] and against Renin [2] were 58 nM and 4.2 nM, respectively.
On to `CC(C)[C@H](C[C@H](O)[C@@H](N)CN1CC(=O)N(c2cccc(F)c2)CC1(C)C)C(=O)NCC(C)(C)C(N)=O`, for which the IC50 against Renin [1] is 23 nM; against Renin [2], 3 nM.
For `CC(C)[C@H](C[C@H](O)[C@@H](N)CN1CC(=O)N(c2cccc(Cl)c2)CC1(C)C)C(=O)NCC(C)(C)C(N)=O`, in that order: 25 nM and 2.1 nM.
On to `CC(C)[C@H](C[C@H](O)[C@@H](N)CN1CC(=O)N(c2cccc(F)c2F)CC1(C)C)C(=O)NCC(C)(C)C(N)=O`, for which the figures for the IC50 at Renin [1] and against Renin [2] were 11 nM and 2 nM, respectively.
On to `CC(C)[C@H](C[C@H](O)[C@@H](N)CN1CC(=O)N(c2cc(F)ccc2F)CC1(C)C)C(=O)NCC(C)(C)C(N)=O`, for which the values for the IC50 on Renin [1] and against Renin [2] were 30 nM and 2 nM, respectively.
For `CC(C)[C@H](C[C@H](O)[C@@H](N)CN1CC(=O)N(c2c(F)cccc2F)CC1(C)C)C(=O)NCC(C)(C)C(N)=O`, in that order: 12 nM and 2.4 nM.
For `CC(C)[C@H](C[C@H](O)[C@@H](N)CN1CC(=O)N(c2cc(F)cc(F)c2)CC1(C)C)C(=O)NCC(C)(C)C(N)=O`, in that order: 90 nM and 5.5 nM.
For `CC(C)[C@H](C[C@H](O)[C@@H](N)CN1CC(=O)N(c2cc(F)ccc2Cl)CC1(C)C)C(=O)NCC(C)(C)C(N)=O`, in that order: 7 nM and 2.1 nM.
Regarding `CC(C)[C@H](C[C@H](O)[C@@H](N)CN1CC(=O)N(c2cc(Cl)ccc2Cl)CC1(C)C)C(=O)NCC(C)(C)C(N)=O`, the IC50 against Renin [1] was 28 nM; against Renin [2], 2.1 nM.
With `COc1ccc(Cl)c(N2CC(C)(C)N(C[C@H](N)[C@@H](O)C[C@H](C(=O)NCC(C)(C)C(N)=O)C(C)C)CC2=O)c1`, the IC50 at Renin [1] came out at 33 nM; on Renin [2], 2.4 nM.
For `CCCCNC(=O)[C@@H](C[C@H](O)[C@@H](N)CN1CC(=O)N(c2ccccc2Cl)CC1(C)C)C(C)C`, the figures for the IC50 at Renin [1] and against Renin [2] were 9 nM and 1 nM, respectively. In addition, the remaining at 0.5 h, 1 µM in data set [3] is 39.2%.
The matching figures for `CC[C@H](C)CNC(=O)[C@@H](C[C@H](O)[C@@H](N)CN1CC(=O)N(c2ccccc2Cl)CC1(C)C)C(C)C`: 2 nM, 1 nM and 8.4%.
The matching figures for `CC(C)[C@H](C[C@H](O)[C@@H](N)CN1CC(=O)N(c2ccccc2Cl)CC1(C)C)C(=O)NC1CCCCC1`: 11 nM, 1 nM and 17.5%.
As to `CCCCNC(=O)[C@@H](C[C@H](O)[C@@H](N)CN1CC(=O)N(c2cc(F)ccc2Cl)CC1(C)C)C(C)C.O=C(O)/C=C/C(=O)O`, the figures for the IC50 at Renin [1] and on Renin [2] were 25 nM and 2 nM, respectively. For the same compound, the bioavailability in data set [4] is 18.5%. This compound also had a clearance in data set [5] of 14.7 mL/min/kg. Moreover, the half-life in [6] was 10.8 h. In [7], the Vd is 16.3 L/kg. The same compound displayed an AUC(0-t) at 24 h in data set [8] of 2110 ng·h/mL. This compound also came in with a Cmax in data set [9] of 576 ng/mL. In data set [3], the remaining at 0.5 h, 1 µM was 52.2%.
Regarding `CC[C@H](C)CNC(=O)[C@@H](C[C@H](O)[C@@H](N)CN1CC(=O)N(c2cc(F)ccc2Cl)CC1(C)C)C(C)C`, the IC50 on Renin [1] worked out at 8 nM; on Renin [2], 1.4 nM. For the same compound, in data set [3], the remaining at 0.5 h, 1 µM is 1.9%.
The matching figures for `CC(C)[C@H](C[C@H](O)[C@@H](N)CN1CC(=O)N(c2cc(F)ccc2Cl)CC1(C)C)C(=O)NC1CCCCC1`: 5 nM, 1.9 nM and 38%.
On to `COCCCOc1ccccc1C1CCN(CC(N)C(O)CC(C(=O)NCC(C)(C)C(N)=O)C(C)C)CC1` (racemic), for which the values for the IC50 at Renin [1] and against Renin [2] were 12500 nM and 370 nM, respectively.
Compound `COCCCOc1ccccc1N1CCN(CC(N)C(O)CC(C(=O)NCC(C)(C)C(N)=O)C(C)C)CC1=O` (racemic) returned an IC50 against Renin [1] of 2800 nM.
Turning to `COCCCOc1cccc(N2CCN(CC(N)C(O)CC(C(=O)NCC(C)(C)C(N)=O)C(C)C)CC2=O)c1` (racemic), the IC50 at Renin [1] is 3000 nM; against Renin [2] it was 400 nM.
The matching figures for `COCCCOc1ccccc1N1CC(C)(C)N(CC(N)C(O)CC(C(=O)NCC(C)(C)C(N)=O)C(C)C)CC1=O` (racemic): 10 nM and 3.3 nM.
For `COCCCOc1ccccc1N1CCN(CC(N)C(O)CC(C(=O)NCC(C)(C)C(N)=O)C(C)C)C(C)(C)C1=O` (racemic), in that order: 875 nM and 170 nM.

Source of the values: ChEMBL document CHEMBL2046414, “Design and optimization of novel (2S,4S,5S)-5-amino-6-(2,2-dimethyl-5-oxo-4-phenylpiperazin-1-yl)-4-hydroxy-2-isopropylhexanamides as renin inhibitors” (Bioorg Med Chem Lett, 2012).
